Source: PubChem (several laboratories)
Shown are actives, neighbours in structure and some others; about 5.7% of the full set was active somewhere.
T cruzi repl: inhibitors of intracellular T. cruzi growth, primary screen, luminescence, NIH3T3 host cells; inhibition, % (no concentration beside the values); AID 1885, 2009; 1.4% of 300,000 active; T. cruzi beta-gal in NIH3T3, 90 h;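 active = mean inhibition across valid replicates above about 55%, limit read from the data; inconclusive = mean below that limit but half or more replicates reach it; inactive = mean below it, under half of replicates reach it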;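 also: signal also drops with host cell toxicity which is not excluded here; 0% = plate median of DMSO wells and 100% = zero luminescence signal; higher percent means less beta-gal luminescence so fewer parasites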
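Incubation – ≥90 h infection period, 3 h prior cell attachment · System – NIH/3T3 fibroblasts plus reporter T. cruzi · Doses – compound pinned at 50 nL/well, DMSO · Read-out basis – percent inhibition of parasite-derived β-gal signal · Signal – luminescent β-galactosidase signal after 60 min lysis · Also added – 5000 T. cruzi trypomastigotes/well · Medium – Low-serum DMEM with 2% FBS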
Mdm2-MdmX inh: inhibitors of human Mdm2-MdmX association, primary screen, cell-based, luminescence, split luciferase, SaOS-2, uHTS; Protein Mdm4 (Homo sapiens) + E3 ubiquitin-protein ligase Mdm2 (Homo sapiens), …; 3% of 330,000 active; AID 485346, 2010; SaOS-2 split-luciferase Mdm2/MdmX complementation; inhibition, % at 8 µM;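 active = inhibition of at least 50% at 8 µM in the primary screen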
Target sequence (O15151 whole entry, looked up): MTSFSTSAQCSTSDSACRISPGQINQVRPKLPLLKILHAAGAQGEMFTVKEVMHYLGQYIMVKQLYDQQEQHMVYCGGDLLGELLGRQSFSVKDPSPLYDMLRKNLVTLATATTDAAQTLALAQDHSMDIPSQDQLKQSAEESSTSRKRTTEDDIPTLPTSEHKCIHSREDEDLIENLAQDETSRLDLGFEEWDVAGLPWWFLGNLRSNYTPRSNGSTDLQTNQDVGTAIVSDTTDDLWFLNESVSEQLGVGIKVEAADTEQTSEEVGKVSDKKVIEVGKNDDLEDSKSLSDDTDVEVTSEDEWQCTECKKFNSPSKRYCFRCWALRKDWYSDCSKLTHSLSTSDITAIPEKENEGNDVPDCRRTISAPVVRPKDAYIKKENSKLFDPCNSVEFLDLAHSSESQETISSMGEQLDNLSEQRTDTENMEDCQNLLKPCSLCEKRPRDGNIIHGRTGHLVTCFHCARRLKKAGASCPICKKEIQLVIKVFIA
Target sequence (Q00987 whole entry, looked up): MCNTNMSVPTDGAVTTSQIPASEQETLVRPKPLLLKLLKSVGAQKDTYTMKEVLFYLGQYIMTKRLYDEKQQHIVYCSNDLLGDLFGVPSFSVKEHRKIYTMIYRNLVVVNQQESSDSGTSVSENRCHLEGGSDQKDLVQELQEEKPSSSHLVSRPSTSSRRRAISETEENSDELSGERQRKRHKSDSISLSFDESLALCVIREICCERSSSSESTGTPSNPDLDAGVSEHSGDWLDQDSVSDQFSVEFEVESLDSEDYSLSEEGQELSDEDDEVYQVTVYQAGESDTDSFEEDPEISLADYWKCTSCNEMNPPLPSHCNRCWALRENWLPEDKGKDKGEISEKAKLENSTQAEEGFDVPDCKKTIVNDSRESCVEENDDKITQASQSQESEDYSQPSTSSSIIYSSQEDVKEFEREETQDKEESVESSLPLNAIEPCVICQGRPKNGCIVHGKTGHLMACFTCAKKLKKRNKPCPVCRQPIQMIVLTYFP
Calb FLC: C. albicans growth inhibition with fluconazole, primary screen, CaCi-2 strain, Alamar Blue fluorescence; C. albicans CaCi-2 + fluconazole, 48 h; growth inhibition, % (no concentration beside the values); 0.57% of 300,000 active;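 active = growth inhibition above about 58% in most replicates, limit read from the data, passing the limit was not always enough; inconclusive = exactly half the replicates above a set limit; inactive = most replicates below a set limit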;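 also: all wells also contain fluconazole at 8 µg/ml as a sub-toxic cotreatment; 0% = median of DMSO wells and 100% = median of geldanamycin control wells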
SKKanGAS inh: S. pyogenes SKKanGAS growth inhibitors in kanamycin, primary screen, streptokinase expression inhibitor project, SKKanGAS strain, BacTiter-Glo luminescence; 1.3% of 300,000 active; inhibition, % at 7.5 µM; 6 h;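 active = mean replicate score, as percent of positive control median, at least 50; inconclusive = mean below 50 but one replicate at or above 50; inactive = mean and every replicate below 50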;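 also: strain carries kanamycin resistance gene driven by streptokinase promoter and grows in 40 µg/ml kanamycin; loss of luminescence reflects streptokinase promoter inhibition or plain growth inhibition; 0% = median of DMSO wells and 100% = positive control at its reference dose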
Beta cell apopt: inhibitors of cytokine-induced beta cell apoptosis, primary screen, luminescence; INS-1E cytokine-induced death, ATP luminescence, 48 h; percent of positive-control rescue, neutral wells zero; protection from apoptosis, % (no concentration beside the values); 0.8% of 300,000 active;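 active = Every replicate reaches about 75%, or at least half do and their mean reaches it too, limit read from the data; inconclusive = At least half of replicates reach the limit but their mean does not; inactive = Under half of replicates reach the limit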;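 also: 0% = cytokine-treated negative control wells and 100% = positive control rescue; higher means more ATP so stronger rescue from cytokine killing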
CSC inhib: cancer stem cell viability inhibitors, primary screen, luminescence. cancer stem cell-like cells viability. inhibition, % at 7.5 µM. 1.1% of 300,000 active; in the data active = inhibition above about 75%; inconclusive = no clear call, values can overlap the other calls; tested in HMLE shEcad cells
* = called active by the depositor.

Screening O=C(CN(c1ccc(Cl)c(C(F)(F)F)c1)S(=O)(=O)c1ccccc1)N/N=C/c1cccc2c1OCCO2 returned T cruzi repl 13, Mdm2-MdmX inh 41, Calb FLC 1, SKKanGAS inh 54*, Beta cell apopt -5 and CSC inhib 10.
`CNc1nc(OC)nc(N(C#N)CN2C(=O)c3ccccc3S2(=O)=O)n1` gave T cruzi repl 0, Mdm2-MdmX inh 38, Calb FLC 2, SKKanGAS inh inconclusive, Beta cell apopt 2 and CSC inhib -12.
For O=C(Nc1ccccc1C(=O)O)c1ccc(NC(=O)c2ccc(Br)o2)cc1 the results were T cruzi repl -5, Mdm2-MdmX inh 7, Calb FLC -12, SKKanGAS inh 14, Beta cell apopt -4 and CSC inhib 2.
Screening FC(F)(F)c1cc(C(F)(F)F)c2ccc(N3CCOCC3)nc2n1 returned T cruzi repl 6, Mdm2-MdmX inh -4, Calb FLC 4, SKKanGAS inh 1, Beta cell apopt 0 and CSC inhib -6.
`O=C(CSc1nc(C2CC2)nc2ccccc12)N1c2ccccc2Sc2ccccc21` gave T cruzi repl 59*, Mdm2-MdmX inh 6, Calb FLC 1, SKKanGAS inh 28 and CSC inhib 5.
For CCCCn1c(N)c(N(CCC(C)C)C(=O)c2ccc([N+](=O)[O-])s2)c(=O)[nH]c1=O the results were T cruzi repl 64*, Mdm2-MdmX inh 6, Calb FLC 0, SKKanGAS inh 8 and Beta cell apopt 1.
For Cc1nnc(SCC(=O)NC2CC2)s1 the results were T cruzi repl -4, Mdm2-MdmX inh 11, Calb FLC -3, SKKanGAS inh 4, Beta cell apopt 1 and CSC inhib -8.
Screening CS(=O)(=O)c1ncc(Cl)c(C(=O)Nc2ccc3ccccc3c2)n1 returned T cruzi repl 54, Calb FLC -7 and SKKanGAS inh -6.
COc1ccccc1-c1nc(S(=O)(=O)c2ccccc2)c(N2CCCCC2)o1 was read as T cruzi repl 11, Mdm2-MdmX inh -1, Calb FLC 16, SKKanGAS inh -1, Beta cell apopt -6 and CSC inhib 28.
Screening Cc1ccc(Cl)cc1NC(=O)c1ccccc1OCC(=O)Nc1ccc(Cl)cc1 returned T cruzi repl 36, Mdm2-MdmX inh 22, Calb FLC 5, SKKanGAS inh 3, Beta cell apopt 65 and CSC inhib 78*.
Screening COc1ccccc1-c1nnc(NC(=O)c2ccc(S(=O)(=O)N(C)CC3CCCO3)cc2)o1 (configuration not stated) returned T cruzi repl -5, Mdm2-MdmX inh 1, Calb FLC 28, SKKanGAS inh 54*, Beta cell apopt -9 and CSC inhib -6.
Screening Oc1ccc(C[C@@H]2CNCCN2CCc2cc(C(F)(F)F)cc(C(F)(F)F)c2)cc1 returned T cruzi repl 26, Mdm2-MdmX inh 47, Calb FLC -2, SKKanGAS inh 5, Beta cell apopt -1 and CSC inhib 36.
Screening COc1ccc(-c2cc3nc[nH]c(=O)c3s2)cc1 returned T cruzi repl -1, Mdm2-MdmX inh -65, Calb FLC 5, SKKanGAS inh 56*, Beta cell apopt 2 and CSC inhib 3.
Screening COc1ccc(OCC(=O)Nc2cc(NC(=O)c3ccco3)ccc2OC)cc1 returned T cruzi repl 13, Mdm2-MdmX inh 13, Calb FLC 2, SKKanGAS inh 10, Beta cell apopt 3 and CSC inhib 7.
`O=C(O/N=C1/CCSc2ccccc21)c1ccc(F)cc1` gave T cruzi repl 5, Mdm2-MdmX inh -11, Calb FLC 117*, Beta cell apopt -4 and CSC inhib -3.
For Oc1ccc(/C=N/n2c(COc3ccccc3)n[nH]c2=S)cc1O the results were T cruzi repl 1, Mdm2-MdmX inh -1, Calb FLC 77*, SKKanGAS inh 2, Beta cell apopt 1 and CSC inhib 16.
Screening Fc1ccc(-c2cc3nc(-c4ccccc4)cc(N4CCN(CCN5CCOCC5)CC4)n3n2)cc1 returned T cruzi repl 55*, Calb FLC 7 and SKKanGAS inh 7.
Screening CSCCC(NC(=O)c1ccccc1Cl)C(=O)N1CC(C)OC(C)C1 (configuration not stated) returned Mdm2-MdmX inh -16, Beta cell apopt -1 and CSC inhib -20.
For CCc1cc2cccc(C)c2nc1SCC(=O)c1ccc(NC(C)=O)cc1 the results were T cruzi repl 10, Mdm2-MdmX inh -5, Calb FLC -10, SKKanGAS inh -13, Beta cell apopt 0 and CSC inhib 121*.
Screening O=C(O)c1cccc(NS(=O)(=O)c2ccc3c(c2)C(=O)c2ccccc2C3=O)c1 returned T cruzi repl 8, Mdm2-MdmX inh 13, Calb FLC -10, Beta cell apopt -3 and CSC inhib 4.
For O=C(c1ccc([N+](=O)[O-])o1)N1CCN(c2nc3c(F)cc(F)cc3s2)CC1 the results were T cruzi repl 56*, Mdm2-MdmX inh 12, Calb FLC 3, SKKanGAS inh 24, Beta cell apopt 57 and CSC inhib 7.
Screening Cc1c(NC(=O)c2ccc(-c3ccc([N+](=O)[O-])cc3Cl)o2)c(=O)n(-c2ccccc2)n1C returned T cruzi repl 56*, Mdm2-MdmX inh -6, Calb FLC 13, SKKanGAS inh -8, Beta cell apopt 17 and CSC inhib -6.
For Fc1cccc(Cl)c1CNc1ccc(N2CCCC2)cc1 the results were T cruzi repl 94*, Mdm2-MdmX inh -11, Calb FLC 7, SKKanGAS inh -7, Beta cell apopt 51 and CSC inhib 6.
`O=C1C(Nc2ccccc2)=C/C(=N/S(=O)(=O)c2cccs2)c2ccccc21` gave T cruzi repl 60*, Calb FLC 60, SKKanGAS inh 97*, Beta cell apopt 105* and CSC inhib 112*.
`CCC1CCCCN1S(=O)(=O)c1ccc(C(=O)Nc2nnc(C3=COCCO3)o2)cc1` (configuration not stated) gave T cruzi repl 7, Mdm2-MdmX inh 25, Calb FLC -5, SKKanGAS inh 79*, Beta cell apopt -2 and CSC inhib 21.
CC(C)[C@@H](CSc1ccccc1)N1CCN(Cc2ccccc2)CCC1=O was read as T cruzi repl -9, Mdm2-MdmX inh 9, Calb FLC -11, SKKanGAS inh -1, Beta cell apopt -1 and CSC inhib -12.
